Measurements: ChEMBL document CHEMBL4673249, “Anticancer Effects of Honokiol via Mitochondrial Dysfunction Are Strongly Enhanced by the Mitochondria-Targeting Carrier Berberine” (J Med Chem, 2020)
Active and inactive are the calls of the source. No cut-off for these calls is given here.

What was measured:
PANC-1 = test: Antiproliferative activity against human PANC1 cells assessed as reduction in cell viability after 48 hrs by MTT assay; assay type: functional, cell-based; conditions: PANC-1, 48 h
Outline: (§1)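 Cell lines grown at 37 °C in 5% CO2: A2780, A549, HL7702 and PC3 in RPMI 1640; HT29 in McCoy's 5A; HepG2 and PANC-1 in DMEM; all media with 10% FBS and penicillin/streptomycin. Cells seeded and left overnight, then exposed to compound for 48 h. MTT (5 mg/mL solution) added for 4 h at 37 °C, formazan dissolved in DMSO, absorbance read at 570 nm. IC50 taken from viability; run in triplicate.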

L02 = test: Antiproliferative activity against human L02 cells assessed as reduction in cell viability after 48 hrs by MTT assay; assay type: cell-based; conditions: L02, 48 h; outline: as §1
HT-29 = test: Antiproliferative activity against human HT29 cells assessed as reduction in cell viability after 48 hrs by MTT assay; assay type: functional, cell-based; conditions: HT-29, 48 h; outline: as §1
HepG2 [1] = test: Induction of morphological changes in human HepG2 cells assessed as accumulation of cytoplasmic vacuoles at 4 uM after 24 hrs by optical microscopic method; assay type: functional, cell-based
Outline: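 Cells grown at 37 °C, 5% CO2 in media with 10% FBS and penicillin/streptomycin, then treated with compound. Cytoplasmic vacuoles judged by optical microscopy. Time course at 4 μM, or 10 h exposure across increasing concentrations.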

A2780 = test: Antiproliferative activity against human A2780 cells assessed as reduction in cell viability after 48 hrs by MTT assay; assay type: functional, cell-based; conditions: A2780, 48 h; outline: as §1
HepG2 [2] = test: Antiproliferative activity against human HepG2 cells assessed as reduction in cell viability after 48 hrs by MTT assay; assay type: functional, cell-based; conditions: HepG2, 48 h; outline: as §1
A549 = test: Antiproliferative activity against human A549 cells assessed as reduction in cell viability after 48 hrs by MTT assay; assay type: functional, cell-based; conditions: A549, 48 h; outline: as §1
PC-3 = test: Antiproliferative activity against human PC-3 cells assessed as reduction in cell viability after 48 hrs by MTT assay; assay type: functional, cell-based; conditions: PC-3, 48 h; outline: as §1
HepG2 [3] = test: Synergistic antiproliferative activity against human HepG2 cells assessed as combination index at 20 to 80 uM after 48 hrs in presence of 10 to 40 uM HN by MTT assay; assay type: functional; conditions: dose 20-80 µM
HepG2 [4] = test: Induction of morphological changes in human HepG2 cells assessed as accumulation of cytoplasmic vacuoles at 40 uM after 24 hrs by optical microscopic method; assay type: functional, cell-based
HepG2 [5] = test: Synergistic antiproliferative activity against human HepG2 cells assessed as combination index after 48 hrs in presence HN by MTT assay; assay type: functional
HepG2 [6] = test: Synergistic antiproliferative activity against human HepG2 cells assessed as combination index after 48 hrs in presence BBR by MTT assay; assay type: functional
[7] = Drug uptake in human HepG2 cells mitochondria at 5 uM after 12 hrs by HPLC analysis; assay type: ADME; conditions: hepg2, 12 h
Outline: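 HepG2 cells given 5 μM for 12 h, then homogenized in mitochondrial extraction reagent. Spun at 600 g, 4 °C, 10 min; supernatant spun again at 11000 g, 4 °C, 10 min, and the pellet taken as mitochondria. Drug content by HPLC on a C18 column with methanol–0.1% acetic acid (80:20), detection at 265 nm. Run thrice.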

HepG2 [8] = test: Induction of morphological changes in human HepG2 cells assessed as accumulation of cytoplasmic vacuoles >30 uM after 24 hrs by optical microscopic method; assay type: functional, cell-based; conditions: dose microM >30, time 24.0 hrs

SMILES	IC50 (PANC-1) [µM]	IC50 (HT-29) [µM]	IC50 (A2780) [µM]	IC50 (HepG2 [2]) [µM]	IC50 (A549) [µM]	IC50 (PC-3) [µM]	Drug uptake [7] [µM]	IC50 (L02) [µM]	Activity (HepG2 [1])	CI (HepG2 [3])	Activity (HepG2 [4])	CI (HepG2 [5])	CI (HepG2 [6])	Activity (HepG2 [8])
COc1cccc2c1C(=O)c1c(O)c3c(c(O)c1C2=O)C[C@@](O)(C(=O)CO)C[C@@H]3O[C@H]1C[C@H](N)[C@H](O)[C@H](C)O1 [DOXORUBICIN]	1.73	5.92	0.71	0.67	3.08	0.93	–	2.24	–	–	–	–	–	–
C=CCc1ccc(OCCCCCc2c3[n+](cc4c(OC)c(OC)ccc24)CCc2cc4c(cc2-3)OCO4)c(-c2ccc(OCCC)c(CC=C)c2)c1	2.56	2.39	1.68	0.92	1.66	1.43	–	3.62	Active	–	–	–	–	–
COc1ccc2cc3[n+](cc2c1OC)CCc1cc2c(cc1-3)OCO2.[Cl-] [BERBERINE CHLORIDE]	> 50	> 50	> 50	> 50	> 50	31.7	–	> 50	–	>1	inactive	–	–	–
CCCCCc1c2[n+](cc3c(OC)c(OC)ccc13)CCc1cc3c(cc1-2)OCO3.[I-]	–	–	–	29.3	–	–	–	–	–	–	Active	0.79	–	–
C=CCc1ccc(OCCC)c(-c2ccc(OCCCCCc3c4[n+](cc5c(OC)c(OC)ccc35)CCc3cc5c(cc3-4)OCO5)c(CC=C)c2)c1	1.69	1.95	1.41	0.95	1.25	1.22	–	3.05	Active	–	–	–	–	–
C=CCc1ccc(O)c(-c2ccc(OCCC)c(CC=C)c2)c1	17.8	26.5	14.7	19.1	21	21.1	–	27.8	–	–	–	–	–	–
C=CCc1ccc(OCCC)c(-c2ccc(O)c(CC=C)c2)c1	15.9	26.4	14.7	15.5	14.7	17	–	22.4	–	–	–	–	–	–
C=CCc1ccc(OCCCCCc2c3[n+](cc4c(OC)c(OC)ccc24)CCc2cc4c(cc2-3)OCO4)c(-c2ccc(OC)c(CC=C)c2)c1	2.96	1.56	1.36	1.04	1.71	1.12	–	2.97	Active	–	–	–	–	–

The next lines start with results.

IC50 (PANC-1) [µM]	IC50 (HT-29) [µM]	IC50 (A2780) [µM]	IC50 (HepG2 [2]) [µM]	IC50 (A549) [µM]	IC50 (PC-3) [µM]	Drug uptake [7] [µM]	SMILES	IC50 (L02) [µM]	Activity (HepG2 [1])	CI (HepG2 [3])	Activity (HepG2 [4])	CI (HepG2 [5])	CI (HepG2 [6])	Activity (HepG2 [8])
1.73	1.64	1.17	1.05	1.33	0.99	–	C=CCc1ccc(OC)c(-c2ccc(OCCCCCc3c4[n+](cc5c(OC)c(OC)ccc35)CCc3cc5c(cc3-4)OCO5)c(CC=C)c2)c1	3.43	Active	–	–	–	–	–
6.02	> 5	1.56	2.19	3.25	1.17	–	C=CCc1ccc(O)c(-c2ccc(OCCCc3c4[n+](cc5c(OC)c(OC)ccc35)CCc3cc5c(cc3-4)OCO5)c(CC=C)c2)c1	3.56	Active	–	–	–	–	–
2.48	2.54	1.97	1.27	2.09	2	–	C=CCc1ccc(OCCCCCCCCc2c3[n+](cc4c(OC)c(OC)ccc24)CCc2cc4c(cc2-3)OCO4)c(-c2ccc(O)c(CC=C)c2)c1	5.77	Active	–	–	–	–	–
16.4	35.4	24.7	29.7	> 30	24.8	–	C=CCc1ccc(OC)c(-c2ccc(O)c(CC=C)c2)c1	35.3	–	–	–	–	–	–
> 5	> 5	3.03	3.71	> 5	2.26	–	C=CCc1ccc(OCCCc2c3[n+](cc4c(OC)c(OC)ccc24)CCc2cc4c(cc2-3)OCO4)c(-c2ccc(O)c(CC=C)c2)c1	5.21	Active	–	–	–	–	–
2.09	2.89	1.52	0.77	1.84	1.74	–	C=CCc1ccc(O)c(-c2ccc(OCCCCCCCCc3c4[n+](cc5c(OC)c(OC)ccc35)CCc3cc5c(cc3-4)OCO5)c(CC=C)c2)c1	4.82	Active	–	–	–	–	–
–	–	–	19.2	–	–	–	C=CCc1ccc(O)c(-c2ccc(OCCCCC)c(CC=C)c2)c1	–	–	–	–	–	0.79	–
16.7	21.1	14.7	17.5	22	17.9	–	C=CCc1ccc(O)c(-c2ccc(OC)c(CC=C)c2)c1 [METHYLHONOKIOL]	23.9	–	–	–	–	–	–
3.24	> 5	1.59	2.32	2.9	1.59	–	C=CCc1ccc(OCCCCCc2c3[n+](cc4c(OC)c(OC)ccc24)CCc2cc4c(cc2-3)OCO4)c(-c2ccc(O)c(CC=C)c2)c1	3.04	Active	–	–	–	–	–
31.2	31.6	31.6	23.9	38	29	17.8	C=CCc1ccc(O)c(-c2ccc(O)c(CC=C)c2)c1 [HONOKIOL]	25.5	–	–	–	–	–	Active
